Published values collected from several papers.
Lines come from different studies, so protocols differ.
Target: Cyclin-dependent kinase 17 (CDK17, Homo sapiens, UniProt Q00537)

SMILES | effect on | method | concentration | remaining binding
CC1=C(C#N)[C@@H](c2ccc3[nH]nc(C)c3c2)C(C#N)=C(c2ccc(Cl)cc2)N1 | cell-free assay | competition with immobilised ligand | 1 µM | 87.2%
CN(c1nccc(-c2cnn3ncccc23)n1)C1CC1 | binding | – | 1 µM | 100%
O=c1nc(-c2ccccn2)sc2ccccc12 | binding | competition with immobilised ligand | 1 µM | 100%
O=C(Nc1c[nH]nc1C(=O)NC1CCNCC1)c1cc(F)cc(F)c1 | binding | competition with immobilised ligand | 1 µM | 20%
CC1CCCN1c1nccc(-c2cnn3ncccc23)n1 (centres unmarked) | binding | – | 1 µM | 100%
Cc1noc([C@H]2C[C@@H](c3ccc(C(F)(F)F)cc3)CN(C(=O)N3CCS(=O)(=O)C3)C2)n1 | cell-free assay | competition with immobilised ligand | 1 µM | 100%
Cc1cnc(Nc2ccc(C(=O)N3CCC(N4CCCC4)CC3)cc2)nc1-c1cc2ccccc2s1 | binding | competition with immobilised ligand | 1 µM | 9.2%
CN(C)c1nccc(-c2cnn3ncccc23)n1 | binding | – | 1 µM | 100%
O=C(c1ccc(Nc2ncc(Cl)c(-c3ccc(Cl)s3)n2)cc1)N1CCC(N2CCCC2)CC1 | binding | competition with immobilised ligand | 1 µM | 1.8%
c1cncc(-c2cccc(Nc3nccc(NC4CCCCC4)n3)c2)c1 | binding | competition with immobilised ligand | 10 µM | 72%
CCN1CCN(Cc2ccc(C(=O)Nc3ccc(C)c(Oc4ccc5c(c4)CC(=O)N5)c3)cc2C(F)(F)F)CC1 | binding | competition with immobilised ligand | 1 µM | 100%
C[C@@H](c1ccc(-n2cnc3c(N)ncnc32)cc1)N1CCc2nn(C)c(Cc3ccccc3)c2C1=O | binding | competition with immobilised ligand | 0.1 µM | 91%
Cc1cnn2ncc(-c3ccnc(N(C)C)n3)c2c1 | binding | – | 1 µM | 100%
COc1cnc(Nc2cccc(S(N)(=O)=O)c2)nc1N1CCN(c2ccccc2)C(=O)C1 | binding | competition with immobilised ligand | 1 µM | 100%
CC(=O)N1CCC(c2ccc(C(=O)NC(=N)N)cc2C(F)(F)F)CC1 | cell-free assay | competition with immobilised ligand | 1 µM | 100%
O=C(c1ccc(Nc2ncc(Cl)c(-c3cc4ccccc4s3)n2)cc1)N1CCC(N2CCCC2)CC1 | binding | competition with immobilised ligand | 1 µM | 0%
CN(C)C(=O)Cn1cc(-c2nc(C3(c4ccc(-c5cnc(N)nc5)cc4)CC3)no2)cn1 | cell-free assay | competition with immobilised ligand | 1 µM | 100%
N[C@@H]1CCN(c2nccc(-c3cnn4ncccc34)n2)C1 | binding | – | 1 µM | 100%
Cc1c(NC(=O)c2cc(C(N)=O)nc3cc(F)ccc23)c(C(F)(F)F)nn1Cc1ccc(C(C)(C)C)cc1 | cell-free assay | competition with immobilised ligand | 1 µM | 100%
CN(C)c1nccc(-c2cnc3ncccn23)n1 | binding | – | 1 µM | 84%
